In ChEMBL document CHEMBL3352407, “Griseorhodins D-F, neuroactive intermediates and end products of post-PKS tailoring modification in Griseorhodin biosynthesis” (J Nat Prod, 2014):
Active and inactive are the calls of the source.

What was measured:
[1] = target: Histamine H4 receptor (Homo sapiens) (UniProt Q9H3N8); experiment: Displacement of [3H]histamine from human H4 histamine receptor expressed in HEK cells at 10 uM after 90 mins by microbeta counting analysis; type: cell-based; conditions: HEK293
In short: (§1)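 Primary radioligand displacement screen, run by PDSP/NIMH. Receptor panel includes muscarinic M1–M5. Activity threshold 10 μM. Targets with significant binding went on to secondary Ki assays.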

[2] = target: D(1A) dopamine receptor (Homo sapiens) (UniProt P21728); experiment: Displacement of [3H]SCH23390 from human dopamine D1 receptor expressed in HEKT cells at 10 uM after 90 mins by microbeta counting analysis; type: cell-based; in short: as §1
[3] = target: D(2) dopamine receptor (Homo sapiens) (UniProt P14416); experiment: Displacement of [3H]N-methylspiperone from human dopamine D2 receptor at 10 uM after 90 mins by microbeta counting analysis; in short: as §1
[4] = target: D(3) dopamine receptor (Rattus norvegicus) (UniProt P19020); experiment: Displacement of [3H]N-methylspiperone from rat dopamine D3 receptor expressed in HEKT cells at 10 uM after 90 mins by microbeta counting analysis; type: cell-based; in short: as §1
Sequence of D(3) dopamine receptor (Rattus norvegicus) (P19020 whole entry): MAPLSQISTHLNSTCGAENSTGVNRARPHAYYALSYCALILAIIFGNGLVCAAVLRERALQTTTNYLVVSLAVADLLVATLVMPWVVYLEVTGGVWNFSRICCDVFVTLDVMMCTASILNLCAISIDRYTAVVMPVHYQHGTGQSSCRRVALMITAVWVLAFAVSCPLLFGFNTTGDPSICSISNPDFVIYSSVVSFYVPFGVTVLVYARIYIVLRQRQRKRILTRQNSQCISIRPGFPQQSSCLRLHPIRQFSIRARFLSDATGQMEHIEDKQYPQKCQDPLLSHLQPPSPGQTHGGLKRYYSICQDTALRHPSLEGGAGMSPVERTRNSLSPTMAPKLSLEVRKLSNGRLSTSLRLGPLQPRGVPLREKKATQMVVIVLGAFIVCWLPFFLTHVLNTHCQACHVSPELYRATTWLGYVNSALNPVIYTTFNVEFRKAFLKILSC

[5] = target: D(4) dopamine receptor (Homo sapiens) (UniProt P21917); experiment: Displacement of [3H]N-methylspiperone from human dopamine D4 receptor at 10 uM after 90 mins by microbeta counting analysis; in short: as §1
[6] = target: D(1B) dopamine receptor (Homo sapiens) (UniProt P21918); experiment: Displacement of [3H]SCH23390 from human dopamine D5 receptor expressed in HEKT cells at 10 uM after 90 mins by microbeta counting analysis; type: cell-based; in short: as §1
Sequence of D(1B) dopamine receptor (Homo sapiens) (P21918 whole entry): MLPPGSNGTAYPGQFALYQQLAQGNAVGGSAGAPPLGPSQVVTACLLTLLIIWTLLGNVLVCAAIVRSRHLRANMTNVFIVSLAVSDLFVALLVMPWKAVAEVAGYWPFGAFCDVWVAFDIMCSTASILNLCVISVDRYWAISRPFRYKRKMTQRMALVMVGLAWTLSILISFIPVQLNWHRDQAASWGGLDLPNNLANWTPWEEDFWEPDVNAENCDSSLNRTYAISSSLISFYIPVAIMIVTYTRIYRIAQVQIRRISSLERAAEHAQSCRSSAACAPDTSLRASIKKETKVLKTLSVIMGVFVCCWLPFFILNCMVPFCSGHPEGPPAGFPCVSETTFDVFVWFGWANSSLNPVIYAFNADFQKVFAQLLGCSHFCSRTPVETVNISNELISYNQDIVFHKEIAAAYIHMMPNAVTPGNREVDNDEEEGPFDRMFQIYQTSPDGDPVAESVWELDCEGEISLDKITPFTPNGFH

[7] = target: Sodium-dependent noradrenaline transporter (Homo sapiens) (UniProt P23975); experiment: Displacement of [3H]nisoxetine from NET (unknown origin) expressed in HEK cells at 10 uM after 90 mins by microbeta counting analysis; type: cell-based; conditions: HEK293; in short: as §1
Sequence of Sodium-dependent noradrenaline transporter (Homo sapiens) (P23975 whole entry): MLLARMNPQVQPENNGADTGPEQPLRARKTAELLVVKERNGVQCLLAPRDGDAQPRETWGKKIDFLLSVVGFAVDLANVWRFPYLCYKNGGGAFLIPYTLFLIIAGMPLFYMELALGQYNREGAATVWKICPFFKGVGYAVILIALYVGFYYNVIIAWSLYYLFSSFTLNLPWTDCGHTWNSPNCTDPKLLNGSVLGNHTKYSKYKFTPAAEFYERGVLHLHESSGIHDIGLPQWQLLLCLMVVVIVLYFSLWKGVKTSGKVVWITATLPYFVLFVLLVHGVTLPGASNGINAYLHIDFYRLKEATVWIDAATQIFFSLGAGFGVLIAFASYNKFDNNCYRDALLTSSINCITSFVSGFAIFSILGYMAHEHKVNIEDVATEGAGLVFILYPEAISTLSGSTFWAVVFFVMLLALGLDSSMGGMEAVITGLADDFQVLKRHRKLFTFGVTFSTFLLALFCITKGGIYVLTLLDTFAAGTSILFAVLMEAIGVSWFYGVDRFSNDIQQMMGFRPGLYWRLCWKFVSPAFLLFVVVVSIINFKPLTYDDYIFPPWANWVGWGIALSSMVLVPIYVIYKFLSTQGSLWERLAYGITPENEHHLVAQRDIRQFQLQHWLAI

[8] = target: Sodium-dependent serotonin transporter (Homo sapiens) (UniProt P31645); experiment: Displacement of [3H]citalopram from SERT (unknown origin) expressed in HEK cells at 10 uM after 90 mins by microbeta counting analysis; type: cell-based; conditions: HEK293; in short: as §1
[9] = target: Sodium-dependent dopamine transporter (Homo sapiens) (UniProt Q01959); experiment: Displacement of [3H]WIN35428 from human DAT expressed in HEK cells at 10 uM after 90 mins by microbeta counting analysis; type: cell-based; conditions: HEK293
[10] = target: Delta-type opioid receptor (Homo sapiens) (UniProt P41143); experiment: Displacement of [3H]DADLE from delta opioid receptor (unknown origin) expressed in HEK cells at 10 uM after 90 mins by microbeta counting analysis; type: cell-based; conditions: HEK293; in short: as §1
Sequence of Delta-type opioid receptor (Homo sapiens) (P41143 whole entry): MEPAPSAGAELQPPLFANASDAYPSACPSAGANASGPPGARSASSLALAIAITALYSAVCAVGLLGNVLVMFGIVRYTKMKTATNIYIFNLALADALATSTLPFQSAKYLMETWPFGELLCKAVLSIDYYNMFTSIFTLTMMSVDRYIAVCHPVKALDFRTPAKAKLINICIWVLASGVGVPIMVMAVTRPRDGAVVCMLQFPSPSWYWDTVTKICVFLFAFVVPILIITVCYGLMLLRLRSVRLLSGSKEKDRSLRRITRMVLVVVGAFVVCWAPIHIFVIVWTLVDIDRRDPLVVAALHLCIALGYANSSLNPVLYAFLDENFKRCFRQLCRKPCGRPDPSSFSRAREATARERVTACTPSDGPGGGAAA

[11] = target: Kappa-type opioid receptor (Homo sapiens) (UniProt P41145); experiment: Displacement of [3H]U69593 from kappa opioid receptor (unknown origin) expressed in HEK cells at 10 uM after 90 mins by microbeta counting analysis; type: cell-based; conditions: HEK293; in short: as §1
Sequence of Kappa-type opioid receptor (Homo sapiens) (P41145 whole entry): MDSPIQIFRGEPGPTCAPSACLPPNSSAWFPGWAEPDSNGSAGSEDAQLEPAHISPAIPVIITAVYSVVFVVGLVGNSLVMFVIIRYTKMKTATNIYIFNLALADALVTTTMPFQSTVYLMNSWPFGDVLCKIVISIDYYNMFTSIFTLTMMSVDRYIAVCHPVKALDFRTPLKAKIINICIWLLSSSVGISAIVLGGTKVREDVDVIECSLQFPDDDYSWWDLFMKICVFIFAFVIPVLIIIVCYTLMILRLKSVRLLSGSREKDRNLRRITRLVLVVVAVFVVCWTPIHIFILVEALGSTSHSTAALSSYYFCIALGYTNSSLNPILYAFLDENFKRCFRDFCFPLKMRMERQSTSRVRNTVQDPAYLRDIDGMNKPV

[12] = target: Mu-type opioid receptor (Homo sapiens) (UniProt P35372); experiment: Displacement of [3H]DAMGO from mu opioid receptor (unknown origin) expressed in HEK cells at 10 uM after 90 mins by microbeta counting analysis; type: cell-based; conditions: HEK293; in short: as §1
Sequence of Mu-type opioid receptor (Homo sapiens) (P35372 whole entry): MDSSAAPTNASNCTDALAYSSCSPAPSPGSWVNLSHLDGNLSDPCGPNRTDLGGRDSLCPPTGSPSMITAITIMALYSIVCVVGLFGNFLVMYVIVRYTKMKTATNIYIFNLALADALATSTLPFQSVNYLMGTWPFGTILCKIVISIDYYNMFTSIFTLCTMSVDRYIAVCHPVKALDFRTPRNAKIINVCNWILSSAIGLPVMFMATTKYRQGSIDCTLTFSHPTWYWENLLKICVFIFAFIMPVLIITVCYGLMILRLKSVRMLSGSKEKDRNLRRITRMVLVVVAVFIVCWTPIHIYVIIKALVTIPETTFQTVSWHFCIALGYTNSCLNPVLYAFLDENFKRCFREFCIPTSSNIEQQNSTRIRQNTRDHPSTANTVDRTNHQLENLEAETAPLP

[13] = target: Alpha-1A adrenergic receptor (Homo sapiens) (UniProt P35348); experiment: Displacement of [3H]prazosin from adrenergic alpha1A receptor (unknown origin) at 10 uM after 90 mins by microbeta counting analysis; in short: as §1
[14] = target: Alpha-1B adrenergic receptor (Homo sapiens) (UniProt P35368); experiment: Displacement of [3H]prazosin from adrenergic alpha1B receptor (unknown origin) expressed in HEKT cells at 10 uM after 90 mins by microbeta counting analysis; type: cell-based; in short: as §1
Sequence of Alpha-1B adrenergic receptor (Homo sapiens) (P35368 whole entry): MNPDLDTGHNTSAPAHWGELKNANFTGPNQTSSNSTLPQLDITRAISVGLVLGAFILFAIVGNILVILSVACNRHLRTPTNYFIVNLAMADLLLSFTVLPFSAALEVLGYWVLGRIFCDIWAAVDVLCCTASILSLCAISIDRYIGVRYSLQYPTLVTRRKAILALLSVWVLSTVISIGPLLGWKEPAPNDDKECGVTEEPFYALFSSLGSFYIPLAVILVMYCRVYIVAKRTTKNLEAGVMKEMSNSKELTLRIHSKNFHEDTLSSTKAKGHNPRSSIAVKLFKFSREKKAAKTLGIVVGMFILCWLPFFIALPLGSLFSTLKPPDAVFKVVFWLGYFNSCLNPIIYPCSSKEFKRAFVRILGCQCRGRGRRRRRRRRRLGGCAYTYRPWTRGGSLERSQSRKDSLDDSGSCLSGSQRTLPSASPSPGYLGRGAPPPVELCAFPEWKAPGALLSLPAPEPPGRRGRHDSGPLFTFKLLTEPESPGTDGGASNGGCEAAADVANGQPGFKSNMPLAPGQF

[15] = target: Alpha-1D adrenergic receptor (Homo sapiens) (UniProt P25100); experiment: Displacement of [3H]prazosin from adrenergic alpha1D receptor (unknown origin) at 10 uM after 90 mins by microbeta counting analysis; in short: as §1
[16] = target: Alpha-2A adrenergic receptor (Homo sapiens) (UniProt P08913); experiment: Displacement of [3H]rauwolscine from adrenergic alpha2A receptor (unknown origin) expressed in MDCK cells at 10 uM after 90 mins by microbeta counting analysis; type: cell-based; in short: as §1
Sequence of Alpha-2A adrenergic receptor (Homo sapiens) (P08913 whole entry): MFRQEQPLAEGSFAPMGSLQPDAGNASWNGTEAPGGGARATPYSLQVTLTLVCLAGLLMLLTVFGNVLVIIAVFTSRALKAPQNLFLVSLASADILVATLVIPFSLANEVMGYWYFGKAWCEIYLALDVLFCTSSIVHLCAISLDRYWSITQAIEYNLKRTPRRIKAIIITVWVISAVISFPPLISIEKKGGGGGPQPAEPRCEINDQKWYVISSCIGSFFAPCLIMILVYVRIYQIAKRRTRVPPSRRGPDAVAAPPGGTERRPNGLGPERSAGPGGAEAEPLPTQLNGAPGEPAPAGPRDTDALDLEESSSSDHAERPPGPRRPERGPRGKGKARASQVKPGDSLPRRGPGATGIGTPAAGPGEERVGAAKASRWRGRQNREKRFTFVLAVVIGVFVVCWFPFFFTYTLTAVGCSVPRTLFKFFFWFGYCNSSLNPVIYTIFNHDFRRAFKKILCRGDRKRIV

[17] = target: Alpha-2B adrenergic receptor (Homo sapiens) (UniProt P18089); experiment: Displacement of [3H]rauwolscine from adrenergic alpha2B receptor (unknown origin) expressed in HEKT cells at 10 uM after 90 mins by microbeta counting analysis; type: cell-based; in short: as §1
[18] = target: Alpha-2C adrenergic receptor (Homo sapiens) (UniProt P18825); experiment: Displacement of [3H]rauwolscine from adrenergic alpha2C receptor (unknown origin) expressed in MDCK cells at 10 uM after 90 mins by microbeta counting analysis; type: cell-based; in short: as §1
[19] = target: Beta-1 adrenergic receptor (Homo sapiens) (UniProt P08588); experiment: Binding affinity to human adrenergic beta1 receptor expressed in CHO Flp-In cells at 10 uM after 90 mins by microbeta counting analysis; type: cell-based; in short: as §1
[20] = target: Beta-2 adrenergic receptor (Homo sapiens) (UniProt P07550); experiment: Displacement of [3H]CGP12177 from human adrenergic beta2 receptor expressed in HEK Flp-In cells at 10 uM after 90 mins by microbeta counting analysis; type: cell-based; conditions: HEK293; in short: as §1
Sequence of Beta-2 adrenergic receptor (Homo sapiens) (P07550 whole entry, looked up): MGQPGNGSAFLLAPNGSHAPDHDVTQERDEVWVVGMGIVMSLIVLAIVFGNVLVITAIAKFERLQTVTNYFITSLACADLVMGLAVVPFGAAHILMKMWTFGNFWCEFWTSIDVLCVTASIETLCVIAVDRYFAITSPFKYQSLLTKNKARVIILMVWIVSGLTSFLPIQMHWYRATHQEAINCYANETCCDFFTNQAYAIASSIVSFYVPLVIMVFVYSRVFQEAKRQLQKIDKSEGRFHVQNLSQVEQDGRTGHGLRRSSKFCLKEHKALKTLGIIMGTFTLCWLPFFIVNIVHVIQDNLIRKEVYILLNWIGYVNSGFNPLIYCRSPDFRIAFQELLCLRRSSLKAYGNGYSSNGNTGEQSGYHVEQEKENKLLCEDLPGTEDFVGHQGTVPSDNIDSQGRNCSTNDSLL

[21] = target: Beta-3 adrenergic receptor (Homo sapiens) (UniProt P13945); experiment: Binding affinity to human adrenergic beta3 receptor expressed in HEK Flp-In cells at 10 uM after 90 mins by microbeta counting analysis; type: cell-based; conditions: HEK293; in short: as §1
Sequence of Beta-3 adrenergic receptor (Homo sapiens) (P13945 whole entry, looked up): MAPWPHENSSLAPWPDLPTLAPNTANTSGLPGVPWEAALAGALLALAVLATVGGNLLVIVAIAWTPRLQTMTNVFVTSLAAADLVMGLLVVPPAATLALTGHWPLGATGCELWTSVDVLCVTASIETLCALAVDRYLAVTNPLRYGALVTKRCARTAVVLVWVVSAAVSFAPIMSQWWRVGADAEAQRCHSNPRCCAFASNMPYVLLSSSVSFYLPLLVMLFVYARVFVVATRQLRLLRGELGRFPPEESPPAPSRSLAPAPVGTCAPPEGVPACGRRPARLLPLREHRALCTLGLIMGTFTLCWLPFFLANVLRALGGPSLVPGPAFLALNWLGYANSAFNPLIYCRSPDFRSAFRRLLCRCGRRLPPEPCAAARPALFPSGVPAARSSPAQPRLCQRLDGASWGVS

[22] = target: Sigma non-opioid intracellular receptor 1 (Rattus norvegicus) (UniProt Q9R0C9); experiment: Displacement of [3H]pentazocine from rat sigma1 receptor at 10 uM after 90 mins by microbeta counting analysis; in short: as §1
Sequence of Sigma non-opioid intracellular receptor 1 (Rattus norvegicus) (Q9R0C9 whole entry): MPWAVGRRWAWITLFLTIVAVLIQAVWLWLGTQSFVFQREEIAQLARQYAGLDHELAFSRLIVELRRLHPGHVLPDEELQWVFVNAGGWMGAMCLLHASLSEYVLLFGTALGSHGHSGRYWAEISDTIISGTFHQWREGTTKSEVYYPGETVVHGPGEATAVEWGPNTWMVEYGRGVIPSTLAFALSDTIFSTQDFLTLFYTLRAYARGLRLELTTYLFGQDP

Rattus norvegicus = species: Rattus norvegicus; experiment: Displacement of [3H]DTG from rat sigma2 receptor at 10 uM after 90 mins by microbeta counting analysis; in short: as §1
[23] = target: Voltage-gated L-type calcium channel (Rattus norvegicus, UniProt P22002+Q02485+P27732); experiment: Binding affinity to rat calcium channel at 10 uM after 90 mins by microbeta counting analysis; conditions: 1.5 h; in short: as §1

Activity [1]: inactive | Activity [2]: inactive | Activity [3]: inactive | Activity [4]: inactive | Activity [5]: inactive | Activity [6]: inactive | Activity [7]: inactive | Activity [8]: inactive | Activity [9]: inactive | Activity [10]: inactive | Activity [11]: inactive | Activity [12]: inactive | Activity [13]: inactive | Activity [14]: inactive | Activity [15]: inactive | Activity [16]: inactive | Activity [17]: inactive | Activity [18]: inactive | Activity [19]: inactive | Activity [20]: inactive | Activity [21]: inactive | Activity [22]: inactive | Activity (Rattus norvegicus): inactive | Activity [23]: Not Active
SMILES: COC(=O)CCc1cc2cc(C)oc(=O)c2c(O)c1O
